Test system: Cell membrane
Test: Induction of outer membrane permeabilization in wild type Escherichia coli BW25113 assessed as increase in nitrocefin hydrolysis at 32 ug/ml in presence of CCCP by spectroscopic analysis
Conditions: dose 32 µg/ml; call rule not given here
Outline: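 Intact E. coli were treated with 10 μM CCCP to block nitrocefin efflux, then given compound, nothing, or polymyxin B as permeabilizer control. Nitrocefin was added, and hydrolysis by periplasmic β-lactamase was followed as the rise in absorbance at 490 nm. Duplicate experiments were run on different days.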

How did the Activity turn out when C=CC(=O)Nc1ccc(COc2cccc3c4c(c(Cn5cnnn5)cc23)CCC(C)(C)O4)cc1 was run?
The Activity was “Not Active”.
